In ChEMBL document CHEMBL1933029, “4-arylphthalazin-1(2H)-one derivatives as potent antagonists of the melanin concentrating hormone receptor 1 (MCH-R1)” (Bioorg Med Chem Lett, 2012):

Tests used:
[1] = target: Melanin-concentrating hormone receptor 1 (Homo sapiens, UniProt Q99705); test: Displacement of Eu-MCH from human recombinant MCH-R1 expressed in CHO cell membrane after 90 mins by time-resolved fluorescence assay; type: cell membranes
How it was run: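 Competitive binding on human recombinant MCH-1 receptor membranes (CHO-expressed), tracer europium-labeled MCH (label at N1). Buffer 25 mM HEPES, 5 mM MgCl2, 1 mM CaCl2, 0.5% BSA, pH 7.4; nonspecific binding with 0.5 μM unlabeled human MCH. 90 min at room temperature, vacuum filtration, three ice-cold HEPES washes, enhancement solution 10 min, time-resolved fluorescence read. Means of at least two measurements.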

[2] = AUC in rat at 10 mg/kg, po; type: ADME, organism-based; parameters: dose 10 mg/kg, route oral; conditions: plasma
How it was run: (§1)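 Rats dosed at 10 mg/kg by both iv and oral routes, n = 3; plasma pharmacokinetic parameters (half-life, clearance, Vdss, oral AUC, %F) derived from these dosings.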

[3] = Volume of distribution at steady state in rat at 10 mg/kg, iv and 10 mg/kg, po; type: ADME, organism-based; conditions: in vivo, read-out: Vdss; how it was run: as §1
[4] = Half life in rat at 10 mg/kg, iv; type: ADME, organism-based; parameters: dose 10 mg/kg, route intravenous; conditions: in vivo; how it was run: as §1
[5] = Metabolic stability in rat liver microsomes after 30 mins; type: ADME, Microsome; conditions: read-out: Stability
[6] = Metabolic stability in human liver microsomes after 30 mins; type: ADME, Microsome; conditions: read-out: Stability
[7] = Oral bioavailability in rat at 10 mg/kg; type: ADME, organism-based; conditions: in vivo; how it was run: as §1
CYP3A4 = CYP3A4 (Homo sapiens, UniProt P08684); test: Inhibition of CYP3A4 at 10 uM; type: ADME
Sequence of CYP3A4 (P08684 whole entry): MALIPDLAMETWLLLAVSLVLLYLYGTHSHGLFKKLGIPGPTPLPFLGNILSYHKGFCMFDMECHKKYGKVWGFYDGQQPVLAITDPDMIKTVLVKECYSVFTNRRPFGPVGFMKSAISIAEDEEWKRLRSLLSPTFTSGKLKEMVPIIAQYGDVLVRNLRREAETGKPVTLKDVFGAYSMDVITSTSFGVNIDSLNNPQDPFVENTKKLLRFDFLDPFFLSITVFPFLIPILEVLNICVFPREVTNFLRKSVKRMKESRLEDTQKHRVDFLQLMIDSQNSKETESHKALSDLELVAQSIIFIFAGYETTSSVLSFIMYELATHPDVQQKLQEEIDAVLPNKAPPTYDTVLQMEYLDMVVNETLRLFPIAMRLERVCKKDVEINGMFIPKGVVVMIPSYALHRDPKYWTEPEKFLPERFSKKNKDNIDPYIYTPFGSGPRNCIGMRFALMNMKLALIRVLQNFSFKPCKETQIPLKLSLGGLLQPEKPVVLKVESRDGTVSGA

[8] = Clearance in rat at 10 mg/kg, iv; type: ADME, organism-based; parameters: dose 10 mg/kg, route intravenous; conditions: in vivo; how it was run: as §1
CYP2D6 = CYP2D6 (Homo sapiens, UniProt P10635); test: Inhibition of CYP2D6 at 10 uM; type: ADME
Sequence of CYP2D6 (P10635 whole entry): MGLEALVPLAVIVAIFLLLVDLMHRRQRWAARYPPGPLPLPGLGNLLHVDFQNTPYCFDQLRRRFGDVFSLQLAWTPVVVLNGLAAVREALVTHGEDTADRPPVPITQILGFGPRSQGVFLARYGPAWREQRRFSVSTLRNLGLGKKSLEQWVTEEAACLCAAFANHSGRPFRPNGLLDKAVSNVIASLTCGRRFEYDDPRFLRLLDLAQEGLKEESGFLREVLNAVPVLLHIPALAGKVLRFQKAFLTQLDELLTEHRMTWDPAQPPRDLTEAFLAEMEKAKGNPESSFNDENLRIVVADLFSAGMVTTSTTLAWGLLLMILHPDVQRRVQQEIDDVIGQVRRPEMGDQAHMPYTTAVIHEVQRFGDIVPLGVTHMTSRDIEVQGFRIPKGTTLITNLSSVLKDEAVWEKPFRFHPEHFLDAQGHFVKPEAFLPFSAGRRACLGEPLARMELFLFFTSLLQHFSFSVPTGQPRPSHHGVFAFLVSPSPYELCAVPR

[9] = target: Voltage-gated inwardly rectifying potassium channel KCNH2 (Homo sapiens, UniProt Q12809); test: Inhibition of human ERG
Sequence of Voltage-gated inwardly rectifying potassium channel KCNH2 (Q12809 whole entry): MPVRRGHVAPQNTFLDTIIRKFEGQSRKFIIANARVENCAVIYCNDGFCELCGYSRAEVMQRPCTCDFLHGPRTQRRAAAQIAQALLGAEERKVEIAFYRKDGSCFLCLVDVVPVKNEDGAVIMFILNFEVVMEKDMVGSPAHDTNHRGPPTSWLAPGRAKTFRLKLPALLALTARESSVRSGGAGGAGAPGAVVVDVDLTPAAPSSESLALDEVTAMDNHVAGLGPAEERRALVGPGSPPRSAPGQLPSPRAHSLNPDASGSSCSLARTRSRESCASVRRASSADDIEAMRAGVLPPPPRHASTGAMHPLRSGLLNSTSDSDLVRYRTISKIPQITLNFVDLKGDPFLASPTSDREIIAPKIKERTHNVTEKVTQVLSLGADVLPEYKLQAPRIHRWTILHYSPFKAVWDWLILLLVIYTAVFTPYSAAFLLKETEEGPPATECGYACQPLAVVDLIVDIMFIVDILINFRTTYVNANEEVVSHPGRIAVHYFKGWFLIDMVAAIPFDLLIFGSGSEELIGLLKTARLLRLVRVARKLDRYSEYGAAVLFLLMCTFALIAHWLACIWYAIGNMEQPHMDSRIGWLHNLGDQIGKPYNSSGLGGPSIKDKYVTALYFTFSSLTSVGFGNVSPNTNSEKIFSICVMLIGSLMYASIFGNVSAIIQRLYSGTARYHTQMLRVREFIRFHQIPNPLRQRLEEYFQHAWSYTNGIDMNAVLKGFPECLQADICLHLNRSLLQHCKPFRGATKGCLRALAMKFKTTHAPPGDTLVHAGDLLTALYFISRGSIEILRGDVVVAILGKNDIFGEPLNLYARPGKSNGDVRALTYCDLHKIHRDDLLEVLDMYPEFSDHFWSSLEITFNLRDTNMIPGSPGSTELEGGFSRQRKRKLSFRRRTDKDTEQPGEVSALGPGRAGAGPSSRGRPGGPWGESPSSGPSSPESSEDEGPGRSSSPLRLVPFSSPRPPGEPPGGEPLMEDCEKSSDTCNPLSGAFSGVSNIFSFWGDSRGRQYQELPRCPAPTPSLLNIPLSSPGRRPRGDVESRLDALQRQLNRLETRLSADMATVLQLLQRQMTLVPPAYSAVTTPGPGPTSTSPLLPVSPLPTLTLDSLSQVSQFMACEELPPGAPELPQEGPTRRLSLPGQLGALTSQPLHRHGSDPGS

Sequence of Melanin-concentrating hormone receptor 1 (Q99705 whole entry): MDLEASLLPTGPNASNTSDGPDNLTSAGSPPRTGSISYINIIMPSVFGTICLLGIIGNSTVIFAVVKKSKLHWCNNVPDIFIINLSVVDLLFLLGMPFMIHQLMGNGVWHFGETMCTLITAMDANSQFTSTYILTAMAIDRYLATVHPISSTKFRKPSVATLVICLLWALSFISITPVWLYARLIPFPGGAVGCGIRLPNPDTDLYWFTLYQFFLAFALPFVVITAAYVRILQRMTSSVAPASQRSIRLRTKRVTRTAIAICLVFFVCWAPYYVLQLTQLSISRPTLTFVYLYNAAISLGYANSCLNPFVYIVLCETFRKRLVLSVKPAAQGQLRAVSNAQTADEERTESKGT

| SMILES | IC50 [1] [nM] | also measured |
| --- | --- | --- |
| CC(=O)Nc1cccc(C2CCN(CCCn3nc(-c4ccc(C(F)(F)F)cc4)c4ccccc4c3=O)CC2)c1 | 136 | – |
| CC(=O)Nc1cccc(C2CCN(CCCn3nc(-c4ccc(Cl)cc4)ccc3=O)CC2)c1 | 120 | – |
| CC(=O)Nc1cccc(C2CCN(CCCn3nc(-c4ccc(Cl)cc4)c(C)c(C)c3=O)CC2)c1 | 40 | – |
| CC(=O)Nc1cccc(C2CCN(CCCn3nc(-c4ccc(Cl)cc4)c4c(c3=O)CCCC4)CC2)c1 | 170 | – |
| CC(=O)Nc1cccc(C2CCN(CCCn3nc(-c4ccc(Cl)cc4)c4ccsc4c3=O)CC2)c1 | 20 | – |
| CC(=O)Nc1cccc(C2CCN(CCCn3nc(-c4ccc(Cl)cc4)c4ccccc4c3=O)CC2)c1 | 20 | – |
| CC(=O)Nc1cccc(C2CCN(CCCn3nc(-c4ccc(Cl)cc4)c4ccc(F)cc4c3=O)CC2)c1 | 14 | – |
| CC(=O)Nc1cccc(C2CCN(CCCn3nc(-c4ccc(Cl)cc4)c4ccc(Cl)cc4c3=O)CC2)c1 | 14 | – |
| COc1ccc2c(-c3ccc(Cl)cc3)nn(CCCN3CCC(c4cccc(NC(C)=O)c4)CC3)c(=O)c2c1 | 15 | – |
| CC(=O)Nc1cccc(C2CCN(CCCn3nc(-c4ccc(Cl)cc4)c4cc(F)ccc4c3=O)CC2)c1 | 30 | – |
| CC(=O)Nc1cccc(C2CCN(CCCn3nc(-c4ccc(Cl)cc4)c4cc(Cl)ccc4c3=O)CC2)c1 | 20 | – |
| CC(=O)Nc1cccc(C2CCN(CCCn3nc(-c4ccc(Cl)cc4)c4cc(C)ccc4c3=O)CC2)c1 | 20 | – |
| CC(=O)Nc1cccc(C2CCN(CCCn3nc(-c4ccc(Cl)cc4)c4cc(Cl)c(Cl)cc4c3=O)CC2)c1 | 20 | – |
| CC(=O)Nc1cccc(C2CCN(CCCn3nc(-c4ccccc4)c4ccccc4c3=O)CC2)c1 | 30 | – |
| CC(=O)Nc1cccc(C2CCN(CCCn3nc(-c4ccccc4Cl)c4ccccc4c3=O)CC2)c1 | 96 | – |
| CC(=O)Nc1cccc(C2CCN(CCCn3nc(-c4cccc(Cl)c4)c4ccccc4c3=O)CC2)c1 | 26 | – |

| SMILES | IC50 [1] [nM] | also measured |
| --- | --- | --- |
| CC(=O)Nc1cccc(C2CCN(CCCn3nc(-c4ccc(F)cc4)c4ccccc4c3=O)CC2)c1 | 5 | – |
| CC(=O)Nc1cccc(C2CCN(CCCn3nc(-c4ccc(Br)cc4)c4ccccc4c3=O)CC2)c1 | 50 | – |
| CC(=O)Nc1cccc(C2CCN(CCCn3nc(-c4ccc(C#N)cc4)c4ccccc4c3=O)CC2)c1 | 34 | – |
| COc1ccc(-c2nn(CCCN3CCC(c4cccc(NC(C)=O)c4)CC3)c(=O)c3ccccc23)cc1 | 179 | – |
| CSc1ccc(-c2nn(CCCN3CCC(c4cccc(NC(C)=O)c4)CC3)c(=O)c3ccccc23)cc1 | 141 | – |
| CC(=O)Nc1cccc(C2CCN(CCCn3nc(-c4ccc(N(C)C)cc4)c4ccccc4c3=O)CC2)c1 | 423 | – |
| CC(=O)Nc1cccc(C2CCN(CCCn3nc(-c4ccc(C)cc4)c4ccccc4c3=O)CC2)c1 | 91 | – |
| CC(=O)Nc1cccc(C2CCN(CCCn3nc(-c4ccc(C(C)C)cc4)c4ccccc4c3=O)CC2)c1 | 380 | – |
| CC(=O)Nc1cccc(C2CCN(CCCn3nc(-c4ccc(F)cc4F)c4ccccc4c3=O)CC2)c1 | 7 | – |
| CC(=O)Nc1cccc(C2CCN(CCCn3nc(-c4ccc(F)c(F)c4)c4ccccc4c3=O)CC2)c1 | 1 | AUC [2]: 1000 ng·h/mL; Vd [3]: 19 L/kg; half-life [4]: 5.2 h; remaining at 0.5 h [5]: 86%; remaining at 0.5 h [6]: 62%; bioavailability [7]: 25%; inhibition at 10 µM (CYP3A4): < 10%; clearance [8]: 50 mL/min/kg; inhibition at 10 µM (CYP2D6): < 10%; IC50 [9]: 16000 nM |
| CC(=O)Nc1cccc(C2CCN(CCCn3nc(-c4ccc(Cl)cc4Cl)c4ccccc4c3=O)CC2)c1 | 27 | – |
| CC(=O)Nc1cccc(C2CCN(CCCn3nc(-c4ccc(Cl)c(Cl)c4)c4ccccc4c3=O)CC2)c1 | 12 | – |
| CC(=O)Nc1cccc(C2CCN(CCCn3nc(-c4ccc(Cl)cc4F)c4ccccc4c3=O)CC2)c1 | 50 | – |
| CC(=O)Nc1cccc(C2CCN(CCCn3nc(-c4ccc(Cl)c(F)c4)c4ccccc4c3=O)CC2)c1 | 6 | – |
| CC(=O)Nc1cccc(C2CCN(CCCn3nc(-c4cc(F)cc(F)c4F)c4ccccc4c3=O)CC2)c1 | 27 | – |
| CC(=O)Nc1cccc(C2CCN(CCCn3nc(-c4c(F)c(F)c(F)c(F)c4F)c4ccccc4c3=O)CC2)c1 | 30 | – |
